# Tests used:
# [1] = tested on: His-tagged WT Mina53; assay: In vitro demethylation, dot blotting, WT Mina53; format: biochemical; details: 2 h at 37 °C, cofactors
# [2] = tested on: inactive mutant (H179Y/D181G/H240Y) of Mina53; assay: In vitro demethylation, dot blotting, inactive mutant Mina53; format: biochemical; details: 2 h at 37 °C, cofactors
# [3] = tested on: WT Mina53; assay: LC-MS of in vitro demethylation products, WT Mina53; format: biochemical; details: high-resolution MS
# Procedure, shortened: (§1)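 Reaction mixtures were brought to 0.2% TFA and 2% acetonitrile (final) and desalted on C18 ZipTips (activated in 80% acetonitrile/0.1% TFA, equilibrated in 0.1% TFA). Separation was on an HSS T3 UPLC column with 0.1% formic acid in water versus acetonitrile/0.1% formic acid. Detection used positive-mode ESI TOF MS scanning 400-1500 m/z, and relative peptide abundance was compared.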
# [4] = tested on: His-tagged Mina53; assay: Pulldown of synthetic H4R3 peptides with purified His-tagged Mina53; format: binding; details: H4R3 peptides with different R3 modifications
# [5] = target: FITC-conjugated H4R3me2a peptide; assay: MST
# [6] = tested on: HEK293T nuclear proteins (H4R3me2a interactors); assay: Proteome-wide photoaffinity capture, dimethyl labelling, LC-MS; format: binding, Homo sapiens; details: |log2 fold change| > 2, P < 0.05; vs peptide without pLeu
# Procedure, shortened: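 HEK293T cells were lysed in RSB buffer and crude nuclei resuspended in crosslinking buffer (100 mM HEPES, 1.5 mM MgCl2, 150 mM KCl, pH 7.5). Nuclei received 100 µM biotinylated pLeu peptide in the dark, then 365 nm UV on ice. After washing and sonication, proteins were captured on streptavidin and washed stringently. Only proteins quantified in both replicates were kept, with two-tailed unpaired t-test P-values.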
# [7] = tested on: catalytically inactive mutant Mina53; assay: LC-MS of in vitro demethylation products, mutant Mina53; format: biochemical; details: high-resolution MS
# Procedure, shortened: as §1
# [8] = target: Mina53 (Homo sapiens, UniProt Q8IUF8); assay: Formaldehyde release assay; format: biochemical; details: AAPT (modified NASH), ex 355 nm / em 470 nm
# Mina53, sequence (Q8IUF8 whole entry): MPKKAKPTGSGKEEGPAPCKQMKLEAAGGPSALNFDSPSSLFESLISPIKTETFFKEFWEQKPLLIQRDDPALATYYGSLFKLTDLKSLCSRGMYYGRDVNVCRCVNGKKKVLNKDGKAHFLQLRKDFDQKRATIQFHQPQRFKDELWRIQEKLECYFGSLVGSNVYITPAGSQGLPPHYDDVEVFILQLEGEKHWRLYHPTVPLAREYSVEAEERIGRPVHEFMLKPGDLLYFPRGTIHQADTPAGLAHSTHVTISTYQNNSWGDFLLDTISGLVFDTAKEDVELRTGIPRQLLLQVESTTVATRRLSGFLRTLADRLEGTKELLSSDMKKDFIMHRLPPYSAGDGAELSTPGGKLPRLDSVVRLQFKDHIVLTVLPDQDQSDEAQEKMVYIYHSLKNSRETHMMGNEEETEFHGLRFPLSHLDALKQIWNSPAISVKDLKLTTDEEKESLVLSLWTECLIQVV
# Procedure, shortened: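 After the demethylation reaction, samples were TCA-precipitated and 1% Tris buffer was added. An equal volume of AAPT buffer was added to the supernatant and incubated 30 min at room temperature. Formaldehyde was quantified against a standard curve from serial dilutions of 37% formaldehyde. Km and kcat were fitted to the Michaelis-Menten equation.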
# [9] = tested on: mutant Mina53 (D329A/D333A); assay: Microscale thermophoresis, mutant Mina53; format: binding; details: MST; D333A/D329A mutant vs WT; n=3 independent assays
# Procedure, shortened: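 His-tagged Mina53 was titrated from 3 nM to 0.1 mM against 25 nM FITC-labelled H4R3me2a peptide. Mixtures were incubated 15 min in 30 mM Hepes, 150 mM NaCl, pH 7.5, then loaded into glass capillaries for microscale thermophoresis. KD was fitted from the thermophoresis response.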
# His-tagged Mina53 (Myc-induced nuclear antigen 53), wild type, sequence (Q8IUF8 whole entry): as above
substance,measurement,setting,value
SGR(Me1)GKGGKGLGKGGAKRHRKVGGK(Biotin) [H4R3me1],Dot-blot signal change with WT Mina53,[1],drastically decreased
same,Dot-blot signal change with mutant Mina53,[2],not mutant Mina53
same,Appearance of non-methylated peptide,[3]; H4R3me1 peptide as substrate,modest non-methylated peptide appearance
SGR(Me2s)GKGGKGLGKGGAKRHRKVGGK(Biotin) [H4R3me2s],Amount of peptide pulled down by Mina53,[4],in the smallest amount
"His-tagged Mina53 (Myc-induced nuclear antigen 53), wild type (from UniProt Q8IUF8 1-465) (enzyme)",Kd,[5],27.6 µM
APATGGV-Kme3-KPHRYRP(Biotin) [H3K36me3],Dot-blot signal change with WT Mina53,[1],modestly decreased
same,Dot-blot signal change with mutant Mina53,[2],not mutant Mina53
pLeuGRme2aGKGGKGLGKGGAKKbio-NH2 [H4R3me2a-pLeu-biotin],"Enrichment of SND1, SMNDC1 and PRMT1 in pLeu-containing peptide sample",[6],enriched
SGR(Me2a)GKGGKGLGKGGAKRHRKVGGK(Biotin) [H4R3me2a],Peptide peak shift with mutant Mina53,[7],not mutant Mina53
same,turn-over rate (kcat),[8],0.37 ± 0.08 s⁻¹
same,Dot-blot signal change with WT Mina53,[1],drastically decreased
same,Dot-blot signal change with mutant Mina53,[2],not mutant Mina53
same,Peptide peak shift (to mono-methylated peptide),[3]; WT Mina53,14 Da
same,Binding affinity of mutant Mina53,[9],drastic loss of binding
